Results as given in ChEMBL document CHEMBL4715754, “Slowing down fat digestion and absorption by an oxadiazolone inhibitor targeting selectively gastric lipolysis” (2016).
Activity calls are given as the source filed them. The rule behind the calls is not given here.

Columns and labels:
[1] = biological target: T1, Pancreatic triacylglycerol lipase (Homo sapiens) (UniProt P16233); test: Inhibition of human pancreatic lipase at 400:1 molar excess compound concentration preincubated for 30 mins at 25 degreeC relative to control
T1 sequence (whole entry): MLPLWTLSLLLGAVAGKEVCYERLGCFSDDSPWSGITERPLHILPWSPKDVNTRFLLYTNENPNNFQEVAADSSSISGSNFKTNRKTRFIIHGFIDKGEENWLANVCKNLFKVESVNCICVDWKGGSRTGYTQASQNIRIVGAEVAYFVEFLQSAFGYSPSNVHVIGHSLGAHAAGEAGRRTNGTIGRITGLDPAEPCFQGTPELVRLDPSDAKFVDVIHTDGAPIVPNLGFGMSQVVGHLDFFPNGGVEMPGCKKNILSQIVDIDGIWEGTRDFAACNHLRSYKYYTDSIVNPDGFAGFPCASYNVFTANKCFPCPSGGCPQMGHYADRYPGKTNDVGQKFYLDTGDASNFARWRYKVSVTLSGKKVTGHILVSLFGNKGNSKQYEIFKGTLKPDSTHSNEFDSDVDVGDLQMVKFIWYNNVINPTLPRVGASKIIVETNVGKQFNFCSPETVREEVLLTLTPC
Outline: (§1)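 Pancreatic lipase from human pancreatic juice (54 µg/mL HPL stock) or porcine pancreatic extract (32 µg/mL PPL stock) was held in 10 mM MES pH 7.0, 150 mM NaCl. It was pre-incubated with inhibitor from DMSO stock for 30 min at 25 °C with 4 mM NaTDC at varied molar excess. Residual activity was read by pH-stat on tributyrin at 37 °C, pH 8.0, with 2 mM CaCl₂ and 4 mM NaTDC. x_I50 was taken from residual activity; DMSO-only controls were run.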

[2] = biological target: T2, Pancreatic triacylglycerol lipase (Sus scrofa) (UniProt P00591); test: Inhibition of porcine pancreatic lipase at 400:1 molar excess compound concentration preincubated for 30 mins at 25 degreeC relative to control; outline: as §1
T2 sequence (whole entry): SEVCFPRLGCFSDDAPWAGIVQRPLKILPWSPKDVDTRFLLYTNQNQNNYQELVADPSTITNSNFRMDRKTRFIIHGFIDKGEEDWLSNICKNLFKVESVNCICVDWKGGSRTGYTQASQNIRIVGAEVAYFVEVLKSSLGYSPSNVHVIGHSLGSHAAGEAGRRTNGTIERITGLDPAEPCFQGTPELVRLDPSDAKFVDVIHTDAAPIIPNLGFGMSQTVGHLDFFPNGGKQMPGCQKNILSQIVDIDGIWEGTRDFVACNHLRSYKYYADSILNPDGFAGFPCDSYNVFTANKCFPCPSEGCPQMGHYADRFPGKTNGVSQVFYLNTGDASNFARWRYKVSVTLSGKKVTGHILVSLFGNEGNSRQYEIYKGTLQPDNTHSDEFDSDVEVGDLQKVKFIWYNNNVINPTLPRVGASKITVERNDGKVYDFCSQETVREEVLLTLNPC

[3] = biological target: T3, Pancreatic lipase-related protein 2 (Cavia porcellus) (UniProt P81139); test: Inhibition of recombinant guinea pig PL-RP2 expressed in Aspergillus oryzae at 4:1 molar excess compound concentration preincubated for 30 mins at 25 degreeC relative to control
T3 sequence (whole entry): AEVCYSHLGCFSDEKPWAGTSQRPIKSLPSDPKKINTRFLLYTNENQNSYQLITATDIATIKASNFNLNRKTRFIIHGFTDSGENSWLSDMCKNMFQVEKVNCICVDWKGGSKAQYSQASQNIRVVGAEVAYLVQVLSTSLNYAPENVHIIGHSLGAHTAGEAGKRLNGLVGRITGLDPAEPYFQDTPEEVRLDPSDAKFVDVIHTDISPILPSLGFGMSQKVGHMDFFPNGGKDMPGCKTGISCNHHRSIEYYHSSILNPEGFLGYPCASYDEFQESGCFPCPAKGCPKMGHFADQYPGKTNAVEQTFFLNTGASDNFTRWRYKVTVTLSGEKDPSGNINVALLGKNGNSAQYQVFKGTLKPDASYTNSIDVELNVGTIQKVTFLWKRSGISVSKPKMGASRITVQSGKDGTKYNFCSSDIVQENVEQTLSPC

[4] = biological target: T4, Gastric triacylglycerol lipase (Canis lupus familiaris) (UniProt P80035); test: Inhibition of recombinant dog gastric lipase at 20:1 molar excess compound concentration preincubated for 30 mins at 25 degreeC relative to control
T4 sequence (whole entry): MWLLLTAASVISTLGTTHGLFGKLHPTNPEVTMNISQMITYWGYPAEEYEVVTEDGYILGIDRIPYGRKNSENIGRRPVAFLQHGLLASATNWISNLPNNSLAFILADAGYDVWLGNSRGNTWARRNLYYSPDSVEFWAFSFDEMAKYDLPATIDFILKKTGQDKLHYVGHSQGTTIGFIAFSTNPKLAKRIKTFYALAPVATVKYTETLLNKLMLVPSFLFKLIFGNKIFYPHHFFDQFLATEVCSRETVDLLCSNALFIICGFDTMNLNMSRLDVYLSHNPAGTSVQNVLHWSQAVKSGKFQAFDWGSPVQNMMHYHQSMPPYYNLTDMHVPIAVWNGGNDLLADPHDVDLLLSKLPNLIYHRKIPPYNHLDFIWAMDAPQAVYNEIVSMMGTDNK

[5] = biological target: T4, Gastric triacylglycerol lipase (Canis lupus familiaris); test: Inhibition of recombinant dog gastric lipase preincubated for 30 mins at 25 degreeC
[6] = biological target: T3, Pancreatic lipase-related protein 2 (Cavia porcellus); test: Inhibition of recombinant guinea pig PL-RP2 expressed in Aspergillus oryzae preincubated for 30 mins at 25 degreeC
[7] = biological target: T3, Pancreatic lipase-related protein 2 (Cavia porcellus); test: Inhibition of recombinant guinea pig PL-RP2 expressed in Aspergillus oryzae at 20:1 molar excess compound concentration preincubated for 30 mins at 25 degreeC relative to control
[8] = biological target: T1, Pancreatic triacylglycerol lipase (Homo sapiens); test: Inhibition of human pancreatic lipase preincubated for 30 mins at 25 degreeC; outline: as §1
[9] = biological target: T4, Gastric triacylglycerol lipase (Canis lupus familiaris); test: Inhibition of recombinant dog gastric lipase at 4:1 molar excess compound concentration preincubated for 30 mins at 25 degreeC relative to control
[10] = biological target: T2, Pancreatic triacylglycerol lipase (Sus scrofa); test: Inhibition of porcine pancreatic lipase preincubated for 30 mins at 25 degreeC; outline: as §1
[11] = biological target: T2, Pancreatic triacylglycerol lipase (Sus scrofa); test: Inhibition of porcine pancreatic lipase at 400:1 molar excess compound concentration preincubated for 120 mins at 25 degreeC
[12] = biological target: T1, Pancreatic triacylglycerol lipase (Homo sapiens); test: Inhibition of human pancreatic lipase at 400:1 molar excess compound concentration preincubated for 120 mins at 25 degreeC

Compound	inhibition [1]	inhibition [2]	inhibition [3]	inhibition [4]	XI50 [5]	XI50 [6]	inhibition [7]	XI50 [8]	inhibition [9]	XI50 [10]	inhibition [11]	inhibition [12]
CCCCCCOc1nn(-c2cccc(Oc3ccccc3)c2)c(=O)o1	17.1%	27.2%	90.7%	65.9%	4.92 molar excess	1.09 molar excess	91.3%	> 400 molar excess	43.5%	> 400 molar excess	–	–
COc1nn(-c2ccc(Oc3ccccc3)cc2)c(=O)o1	4%	–	–	–	–	–	–	–	–	> 400 molar excess	–	–
CCCCOc1nn(-c2cccc(Oc3ccccc3)c2)c(=O)o1	19.1%	19.7%	42.4%	77.5%	5.33 molar excess	> 40 molar excess	43.8%	> 400 molar excess	41.5%	> 400 molar excess	–	–
CCCCCCCCOc1nn(-c2cccc(Oc3ccccc3)c2)c(=O)o1	25.7%	19.9%	62.3%	70.5%	3.99 molar excess	1.47 molar excess	63%	> 400 molar excess	53.9%	> 400 molar excess	–	–
CCOc1nn(-c2cccc(Oc3ccccc3)c2)c(=O)o1	18.8%	19%	27.4%	83%	6.08 molar excess	> 40 molar excess	27.7%	> 400 molar excess	33.6%	> 400 molar excess	–	–
COc1nn(-c2cccc(Oc3ccccc3)c2)c(=O)o1	49.1%	–	–	–	–	–	–	–	–	–	inactive	inactive
CCCCC(CC)COc1nn(-c2cccc(Oc3ccccc3)c2)c(=O)o1 (stereo not drawn)	22.4%	18.9%	47.9%	27.6%	> 100 molar excess	2.8 molar excess	54.8%	> 400 molar excess	21.6%	> 400 molar excess	–	–
CCCCCCCCCCCCOc1nn(-c2cccc(Oc3ccccc3)c2)c(=O)o1	29.1%	27.9%	53.1%	68.2%	4.57 molar excess	1.17 molar excess	54.4%	> 400 molar excess	44.1%	> 400 molar excess	–	–
CC(C)COc1nn(-c2cccc(Oc3ccccc3)c2)c(=O)o1	21.2%	20.6%	73.6%	69.6%	5.51 molar excess	0.52 molar excess	76%	> 400 molar excess	35.2%	> 400 molar excess	–	–
COCCOc1nn(-c2cccc(Oc3ccccc3)c2)c(=O)o1	20%	15.5%	60.3%	69.1%	11.8 molar excess	1.7 molar excess	67.8%	> 400 molar excess	18.1%	> 400 molar excess	–	–
CCCCCCCCCCOc1nn(-c2cccc(Oc3ccccc3)c2)c(=O)o1	20.1%	32.5%	56.4%	37.7%	> 100 molar excess	2.72 molar excess	57.4%	> 400 molar excess	14.6%	> 400 molar excess	–	–
COc1nn(-c2ccccc2)c(=O)o1	25.6%	90.6%	–	–	–	–	–	> 400 molar excess	–	–	–	–
